Data taken from ChEMBL document CHEMBL1135893, “Synthesis and mode of action of hydrophobic derivatives of the glycopeptide antibiotic eremomycin and des-(N-methyl-D-leucyl)eremomycin against glycopeptide-sensitive and -resistant bacteria” (J Med Chem, 2002).

Columns and labels:
Enterococcus faecium [1] = assay: Antibacterial activity evaluated as minimum inhibitory concentration against 569 Enterococcus faecium (GRE); assay type: functional
In short: (§1)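 Broth microdilution in Mueller Hinton broth per NCCLS procedure; repeat results usually identical, always within 2-fold. GISA strains 3797 (HIP-5836 New Jersey) and 3798 (HIP-5827 Michigan); 533 S. epidermidis and 602 S. haemolyticus are clinical isolates; vancomycin-resistant enterococci have confirmed genotype.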

Enterococcus faecalis [2] = assay: Antibacterial activity evaluated as minimum inhibitory concentration against 559 Enterococcus faecalis (GSE); assay type: functional; design: unit not given beside the values; in short: as §1
Enterococcus faecalis [3] = assay: Antibacterial activity evaluated as minimum inhibitory concentration against 560 Enterococcus faecalis (GRE); assay type: functional; in short: as §1
Enterococcus faecium [4] = assay: Antibacterial activity evaluated as minimum inhibitory concentration against 568 Enterococcus faecium (GSE); assay type: functional; in short: as §1
Staphylococcus aureus [5] = assay: Antibacterial activity evaluated as minimum inhibitory concentration against 3797 Staphylococcus aureus (GISA); assay type: functional; design: unit not given beside the values; in short: as §1
Staphylococcus aureus [6] = assay: Antibacterial activity evaluated as minimum inhibitory concentration against 3798 Staphylococcus aureus (GISA); assay type: functional; design: unit not given beside the values; in short: as §1
[7] = test system: Staphylococcus epidermidis; assay: Antibacterial activity evaluated as minimum inhibitory concentration against 533 Staphylococcus epidermidis; assay type: functional; in short: as §1
Nucleic Acid [8] = assay: Inhibition of the peptidoglycan synthesis in the absence of dipeptide bonding using UDP-MurNAc-pentapeptide; assay type: nucleic-acid assay
In short: (§2)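 Peptidoglycan synthesis run on filter plates with E. coli OV58 (pTA9) membranes, UDP-MurNAc-pentapeptide or UDP-MurNAc-tetrapeptide plus UDP-N-acetyl-[14C]-D-glucosamine as substrates; radiolabel incorporation into peptidoglycan measured. IC50 from at least six drug concentrations in duplicate, fitted by four-parameter logistic nonlinear regression.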

Nucleic Acid [9] = assay: Inhibition of the peptidoglycan synthesis in the absence of dipeptide bonding using UDP-MurNAc-tetrapeptide; assay type: nucleic-acid assay; in short: as §2
Nucleic Acid [10] = assay: Ratio UDP-MurNAc-tetrapeptide to UDP-MurNAc-Pentapeptide; assay type: nucleic-acid assay
[11] = test system: Staphylococcus haemolyticus; assay: Antibacterial activity evaluated as minimum inhibitory concentration against 602 Staphylococcus haemolyticus; design: unit not given beside the values

MIC (Enterococcus faecium [1]) | MIC (Enterococcus faecalis [2]) | MIC (Enterococcus faecalis [3]) | MIC (Enterococcus faecium [4]) | MIC (Staphylococcus aureus [5]) | MIC (Staphylococcus aureus [6]) | MIC [7] | IC50 (Nucleic Acid [8]) [µM] | IC50 (Nucleic Acid [9]) [µM] | Ratio (Nucleic Acid [10]) | SMILES | MIC [11]
8 | 4 | 8 | 4 | 8 | 8 | 4 | 7.7 | 9.2 | 1.2 | C[C@H]1O[C@@H](O[C@@H]2[C@H](Oc3c4cc5cc3Oc3ccc(cc3Cl)[C@@H](O)[C@@H](N)C(=O)N[C@@H](CC(N)=O)C(=O)N[C@H]5C(=O)N[C@H]3C(=O)N[C@H](C(=O)N[C@H](C(=O)O)c5cc(O)cc(O)c5-c5cc3ccc5O)[C@H](O[C@H]3C[C@@](C)(N)[C@@H](O)[C@@H](C)O3)c3cccc(c3)O4)O[C@@H](CO)[C@H](O)[C@H]2O)C[C@@](C)(NCc2ccc(-c3ccc(Cl)cc3)cc2)[C@H]1O | 4
2 | 1 | 4 | 0.5 | 4 | 4 | 0.13 | 1.3 | 6.4 | 5 | CCCCCCCCCCNC(=O)[C@H]1NC(=O)[C@H]2NC(=O)[C@H](NC(=O)[C@@H]3NC(=O)[C@H](CC(N)=O)NC(=O)[C@H](NC(=O)[C@@H](CC(C)C)NC)[C@H](O)c4ccc(c(Cl)c4)Oc4cc3cc(c4O[C@@H]3O[C@@H](CO)[C@H](O)[C@@H](O)[C@@H]3O[C@H]3C[C@@](C)(N)[C@@H](O)[C@@H](C)O3)Oc3cccc(c3)[C@H]2O[C@H]2C[C@@](C)(N)[C@@H](O)[C@@H](C)O2)c2ccc(O)c(c2)-c2c(O)cc(O)cc21 | 0.13
4 | 0.5 | 8 | 0.5 | 4 | 4 | 0.5 | 1.8 | 13.3 | 7.3 | CCCCCCCCCCN[C@]1(C)C[C@H](O[C@@H]2[C@H](Oc3c4cc5cc3Oc3ccc(cc3Cl)[C@@H](O)[C@@H](NC(=O)[C@@H](CC(C)C)NC)C(=O)N[C@@H](CC(N)=O)C(=O)N[C@H]5C(=O)N[C@H]3C(=O)N[C@H](C(=O)N[C@H](C(=O)O)c5cc(O)cc(O)c5-c5cc3ccc5O)[C@H](O[C@H]3C[C@@](C)(N)[C@@H](O)[C@@H](C)O3)c3cccc(c3)O4)O[C@@H](CO)[C@H](O)[C@H]2O)O[C@H](C)[C@@H]1O | 0.5
